Results: paper PMC10408732 (Anesthesia and Analgesia, 2023)
Where two headings read alike, the source gives them in different places.

Assays:
[1] = same software; cited from earlier work
[2] = test system: oxaliplatin-induced neuropathic pain in mice; settings: oxaliplatin model; cited from earlier work
rat α9α10 nAChR = rat α9α10 nAChR (Rattus norvegicus, UniProt P43144+Q9JLB5); assay: Two-electrode voltage clamp at rα9α10 nAChRs expressed in Xenopus laevis oocytes; assay type: cell-based; settings: for IC50: Inhibition IC50 (μM), −80 mV
mice [3] = assay: Effect on pain threshold, hot plate test; assay type: in vivo; settings: acute or repeated (7 days) 30 mg/kg, P > .05 vs vehicle
mice [4] = assay: Rota-rod test; assay type: in vivo
How it was run: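 Rota-rod, mice n = 5/condition. Test compound 30 mg/kg, single dose (tested right after) or daily for 7 days (tested day 8); vehicle controls. Falls from the rod counted over a 30 s test, every 15 min for 1 h. Mice with <3 or >6 falls in the pretest were excluded.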

mice [5] = assay: Effect on pain threshold, cold plate test; assay type: in vivo; settings: acute or repeated (7 days) 30 mg/kg, P > .05 vs vehicle
[6] = test system: oxaliplatin-induced neuropathic pain in mice; assay: Oxaliplatin-induced neuropathic pain, cold plate test; assay type: in vivo
How it was run: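 Male CD-1 mice, n = 10/condition, given oxaliplatin 2.4 mg/kg i.p. in 5% glucose, 5 days/week for 2 weeks. On day 15: baseline cold plate, then oral test compound (1, 3, 10 or 30 mg/kg, or a two-compound combination at 30 mg/kg each) in 1% carboxymethyl cellulose. Hind-paw licking latency every 15 min for 60–75 min, 30 s cutoff; mean ± SEM; 1-way ANOVA with Bonferroni.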

rat α7 nAChR [7] = target: T1, rat α7 nAChR (Rattus norvegicus, UniProt Q05941); assay: Two-electrode voltage clamp at rα7 nAChRs expressed in Xenopus laevis oocytes; assay type: cell-based
human CaV2.2 channel [8] = target: T2, human CaV2.2 channel (Homo sapiens, UniProt Q00975); assay: Whole-cell patch clamp recording of CaV2.2 channels expressed in HEK293T cells; assay type: cell-based
How it was run: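 Human CaV2.2 transiently expressed in HEK293T cells; whole-cell patch clamp at room temperature 24–48 h after transfection. Bath: 10 mM BaCl2, 30 mM TEA-Cl, pH 7.35. Pipette (2–3 MΩ): K-gluconate with 5 mM EGTA, pH 7.2. Ba2+ currents evoked from −80 mV by steps to −10 or −15 mV at 0.1 Hz, in the absence and presence of test compound.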

rat α7 nAChR [9] = target: T1, rat α7 nAChR; settings: rα7, same conditions, cited from earlier work
human CaV2.2 channel [10] = target: T2, human CaV2.2 channel; settings: cited from earlier work
[11] = read-out: inhibition of ACh-evoked currents
[12] = acute, single dose 30 mg/kg, counted every 15 min for 1 h, P > .05 vs vehicle
[13] = oxaliplatin-treated mice, 30 mg/kg oral, cold plate test

Sequence of rat α9α10 nAChR (P43144 26-479): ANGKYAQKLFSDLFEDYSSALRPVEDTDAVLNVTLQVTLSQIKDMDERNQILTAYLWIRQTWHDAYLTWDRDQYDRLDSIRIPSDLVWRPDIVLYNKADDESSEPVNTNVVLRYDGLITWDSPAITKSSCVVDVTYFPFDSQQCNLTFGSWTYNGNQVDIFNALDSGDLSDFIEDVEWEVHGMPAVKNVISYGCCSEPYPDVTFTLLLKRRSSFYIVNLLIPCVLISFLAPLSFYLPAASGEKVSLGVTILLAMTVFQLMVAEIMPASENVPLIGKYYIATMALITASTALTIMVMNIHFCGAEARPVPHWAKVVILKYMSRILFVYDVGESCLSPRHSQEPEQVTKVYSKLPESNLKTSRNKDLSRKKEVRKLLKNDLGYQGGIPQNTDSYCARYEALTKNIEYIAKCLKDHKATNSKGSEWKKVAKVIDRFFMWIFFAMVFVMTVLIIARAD
Sequence of rat α9α10 nAChR (Q9JLB5 25-447): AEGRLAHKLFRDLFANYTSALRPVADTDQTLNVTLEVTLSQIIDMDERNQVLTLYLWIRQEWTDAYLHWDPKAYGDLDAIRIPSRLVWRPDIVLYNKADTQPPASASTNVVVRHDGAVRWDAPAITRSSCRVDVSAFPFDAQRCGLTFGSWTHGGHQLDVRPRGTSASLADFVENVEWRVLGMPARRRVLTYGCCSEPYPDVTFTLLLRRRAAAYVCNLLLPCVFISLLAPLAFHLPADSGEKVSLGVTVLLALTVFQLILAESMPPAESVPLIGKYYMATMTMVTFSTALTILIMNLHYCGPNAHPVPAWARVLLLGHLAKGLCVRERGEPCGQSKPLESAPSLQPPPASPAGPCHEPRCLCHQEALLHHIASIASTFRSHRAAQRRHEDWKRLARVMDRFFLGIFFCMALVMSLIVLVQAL
T1 sequence (Q05941 23-502): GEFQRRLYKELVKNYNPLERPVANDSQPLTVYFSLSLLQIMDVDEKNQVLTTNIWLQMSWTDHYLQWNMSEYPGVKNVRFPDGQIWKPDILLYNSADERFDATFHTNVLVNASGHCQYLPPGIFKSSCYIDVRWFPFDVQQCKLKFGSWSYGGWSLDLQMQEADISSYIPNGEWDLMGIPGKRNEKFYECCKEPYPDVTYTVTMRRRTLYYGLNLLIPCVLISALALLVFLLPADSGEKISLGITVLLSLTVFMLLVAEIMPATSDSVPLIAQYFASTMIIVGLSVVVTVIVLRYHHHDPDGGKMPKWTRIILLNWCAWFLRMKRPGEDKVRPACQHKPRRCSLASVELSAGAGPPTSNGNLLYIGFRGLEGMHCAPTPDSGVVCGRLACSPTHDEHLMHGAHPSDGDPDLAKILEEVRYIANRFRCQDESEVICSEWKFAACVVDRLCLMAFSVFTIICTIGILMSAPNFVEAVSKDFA

In the case of `O=C(/C=C/c1ccco1)N1CCc2ccccc21` [DM489, (E)-3-(furan-2-yl)-1-(indolin-1-yl)prop-2-en-1-one], the LogBBB [1] is listed as 0.17 and the “active dose (antinociceptive activity)” value [2] is listed as 10 mg/kg.

`Cc1ccc(N(C)C(=O)/C=C/c2ccco2)cc1` [DM490, (E)-3-(furan-2-yl)-N-methyl-N-(p-tolyl)acrylamide] gave an IC50 (rat α9α10 nAChR; rα9α10, agonist ACh 10 µM) of 41 ± 4 µM, an IC50 (rat α9α10 nAChR; rα9α10, agonist ACh 100 µM) of 36 ± 4 µM and an inhibition at 30 µM (rat α9α10 nAChR; [11]) of about 45%. For the same compound, the “fold higher antagonist potency than that for DM497” value (rat α9α10 nAChR; α9α10 nAChR) was over 8 fold, the “pain threshold for heat stimuli” value (mice [3]) was “did not change the pain threshold” and the “endurance time (number of falls per 30 seconds)” value (mice [4]; [12]) was “did not modify the endurance time”. For the same compound, the “endurance time (number of falls per 30 seconds)” value (mice [4]; repeated, 30 mg/kg daily for 7 days, day 8, P > .05 vs vehicle) was “did not modify the endurance time”, the “pain threshold for cold stimuli” value (mice [5]) was “did not change the pain threshold” and the “activity on oxaliplatin-treated animals (cold plate test)” value ([6]; 30 mg/kg oral, alone) was “without inducing any activity on oxaliplatin-treated animals”. The IC50 (rat α7 nAChR [7]) was 15.1 ± 1.8 µM, the inhibition at 10 µM (rat α7 nAChR [7]; read-out: inhibition of ACh-evoked current amplitude) was about 40% and the “Inhibition nH” value (rat α7 nAChR [7]; rα7, agonist ACh 30 µM) was under 1.5. For the same compound, the IC50 (human CaV2.2 channel [8]) was 93 ± 16 µM.

`Cc1ccc(NC(=O)/C=C/c2cccs2)cc1` [DM497, (E)-3-(thiophen-2-yl)-N-(p-tolyl)acrylamide] showed an IC50 (rat α9α10 nAChR; rα9α10, agonist ACh 10 µM) of 340 ± 21 µM, an IC50 (rat α9α10 nAChR; rα9α10, agonist ACh 100 µM) of 369 ± 21 µM and an inhibition at 300 µM (rat α9α10 nAChR; [11]) of 40%. For the same compound, the “endurance time (number of falls per 30 seconds)” value (mice [4]; [12]) was “did not modify the endurance time”, the “activity when administered alone (cold plate test)” value ([6]; mice without oxaliplatin, 10 mg/kg) was “without inducing any activity when administered alone” and the “active dose (antinociceptive activity)” value ([6]; oxaliplatin model, this work) was 10 mg/kg. For the same compound, the “onset of antinociceptive activity” value ([6]; oxaliplatin-treated mice, 10 mg/kg oral, cold plate test) was 30 min, the “extent of the antinociceptive effect at 30 mg/kg compared to 10 mg/kg” value [6, 13] was “without changing the extent of the antinociceptive effect” and the “onset of antinociceptive activity” value [6, 13] was 15 min. The “antinociceptive activity (licking latency, cold plate test)” value ([6]; oxaliplatin-treated mice, day 15, single oral 1 mg/kg) was “but not 1 or 3 mg/kg”, the EC50 (rat α7 nAChR [7]) was 86 ± 10 µM and the Emax (rat α7 nAChR [7]; read-out: maximal efficacy at rα7 nAChRs) was 196%. For the same compound, the “potentiation of ACh-evoked currents” value (rat α7 nAChR [7]; rα7, 30 µM ACh, 100 µM compound) was ~ 100%, the “Potentiation nH” value (rat α7 nAChR [7]; rα7, agonist ACh 30 µM) was about 2 and the “inhibitory activity at the CaV2.2 channel (in words)” value (human CaV2.2 channel [8]; CaV2.2 channel) was “minimal effect”. It also gave an inhibition at 300 µM (human CaV2.2 channel [8]; HEK-293T, read-out: inhibition of whole-cell Ba2+ currents, hCaV2.2, at 300 µM) of about 20%.

`O=C1[O][Pt]2([NH][C@@H]3CCCC[C@H]3[NH]2)[O]C1=O` [Oxaliplatin, reference compound] gave an IC50 (rat α7 nAChR [7]; read-out: Inhibition IC50, rα7, agonist ACh 30 µM, −80 mV) of 200 µM and an IC50 (rat α7 nAChR [7]; read-out: Inhibition IC50, rα7, agonist nicotine 25 µM) of 200 µM.

For `Cc1ccc(NC(=O)/C=C/c2ccco2)cc1` [PAM-2, (E)-3-furan-2-yl-N-p-tolyl-acrylamide], the IC50 (rat α7 nAChR [9]; read-out: potency at rα7 nAChRs (IC50 as printed)) is listed as 12 µM, the “maximal efficacy at rα7 nAChRs” value (rat α7 nAChR [9]) is listed as 135% ± 4% and the LogBBB [1] is listed as 0.09. The LogP [1] was 2.96, the “active dose (antinociceptive activity)” value [2] was 3 mg/kg and the IC50 (human CaV2.2 channel [10]) was 89 µM.
